Source: publication PMC11191573 (ACS Omega, 2024)

Tests used:
Aβ1–42 [1] = target: T1, Aβ1–42 (Homo sapiens, UniProt P05067); assay: FTIR spectroscopy of Aβ1–42 secondary structure; assay type: biochemical; conditions: after ThT assay, mixed with Aβ1–42
In short: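 Samples came from completed ThT assays (50 μM Aβ1−42 ± 100 μM constituent, 37 °C, 3 h). 15 μL was dried on a diamond ATR prism at 25 °C, repeated twice. ATR-FTIR spectra were taken over 1500–1700 cm−1 with 100 s integration. The area under the parallel β-sheet absorbance band was integrated. Mean ± SD, n = 3; Dunnett's test.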

Aβ1–42 [2] = target: T1, Aβ1–42; assay: PICUP oligomerization assay; assay type: biochemical; conditions: 50 μM constituent (final), 25 μM Aβ
THP-1 cells = assay: MTT assay; assay type: cell-based, human; conditions: 0, 0.1, 1 or 10 μM tested, 24 h
In short: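 THP-1 cells were plated at 5 × 10^4 cells/well and cultured 24 h at 37 °C. Medium containing 0, 0.1, 1 or 10 μM constituent was added for a further 24 h. Viability was measured with an MTT kit per the manufacturer's protocol and used to set nontoxic working concentrations.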

Aβ1–42 fibrils = Aβ1–42 fibrils (Homo sapiens, UniProt P05067); assay: Aβ fibril destabilization assay; assay type: biochemical; conditions: 100 μM constituent, 50 μM Aβ1–42 fibrils, 37 °C, 5 h
In short: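 Aβ1−42 was pre-aggregated at 37 °C for 2 days, and fibril formation was confirmed by 1 h of stable ThT RFU. Constituent was then added (100 μM final; 50 μM Aβ1−42) and ThT fluorescence (Ex/Em 440/484 nm) was read for 5 h at 37 °C as in the aggregation assay. AUC was calculated. Mean ± SD, n = 3; Dunnett's test.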

TNF mRNA in THP-1 cells = assay: RT-qPCR of TNF in Aβ1–42-stimulated THP-1 cells; assay type: cell-based, human; conditions: 10 μM Aβ1–42, 24 h; ARA 0.1 μM, LPC 10 μM, LTN 0.1 μM, POA 10 μM, ZX 1 μM
Aβ1–42 [3] = target: T1, Aβ1–42; assay: Transmission electron microscopy of Aβ1–42 fibrils after ThT assay; assay type: biochemical; conditions: 100 μM constituent, 50 μM Aβ1–42, 3 h incubation
In short: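 After the 3 h, 37 °C ThT assay (50 μM Aβ1−42, 100 μM constituent), 10 μL was spotted on a copper grid. It was stained with 2% aqueous uranyl acetate, blotted, air-dried and imaged by TEM at 120 kV.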

Aβ1–42 [4] = target: T1, Aβ1–42; assay: ThT assay of Aβ1–42 aggregation; assay type: biochemical; conditions: for Time course of RFU (curve shape) at lower concentrations: 25 and 50 μM constituent, data not shown; for Concentration dependence of activity in ThT assay: 25, 50, 100 μM
In short: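 Aβ1−42 was dissolved in 2 mM NaOH, lyophilized, then taken up in 20 mM phosphate buffer pH 7.4. Final concentrations were 50 μM Aβ1−42, 200 μM ThT and 100 μM constituent (25 and 50 μM for concentration dependence). Fluorescence (Ex 440/Em 484 nm) was read every 5 min for 3 h at 37 °C and blank-subtracted. Phenol red was the positive control and Aβ alone the negative. IC50 came from sigmoidal fitting. Mean ± SD, n = 3.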

[5] = test system: IL 1B mRNA in THP-1 cells; assay: RT-qPCR of IL 1B in Aβ1–42-stimulated THP-1 cells; assay type: cell-based, human; conditions: 10 μM Aβ1–42, 24 h; ARA 0.1 μM, LPC 10 μM, LTN 0.1 μM, POA 10 μM, ZX 1 μM
[6] = test system: TNF protein in THP-1 cell culture media; assay: ELISA of TNF in supernatant of Aβ1–42-stimulated THP-1 cells; assay type: cell-based, human; conditions: 10 μM Aβ1–42, 24 h; LTN 0.1 μM
In short: (§1)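 THP-1 cells were seeded at 5 × 10^5 cells/mL and differentiated to adherent macrophage-like cells (24 h). They were rested 24 h at 37 °C in RPMI-1640/10% FBS/1% P/S, then stimulated with 10 μM Aβ1−42 ± constituent for 24 h. Supernatant was assayed with human IL-1β or TNF-α sandwich ELISA kits, reading A450 and converting to pg/mL. Mean ± SE, n = 3; Tukey's test.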

[7] = test system: IL 1B protein in THP-1 cell culture media; assay: ELISA of IL 1B in supernatant of Aβ1–42-stimulated THP-1 cells; assay type: cell-based, human; conditions: 10 μM Aβ1–42, 24 h; LTN 0.1 μM
In short: as §1

Aβ = conditions: previously shown; cited from earlier work
Caco-2 cells = conditions: in vitro; cited from earlier work
[8] = monkeys, after feeding; cited from earlier work
Aβ1–42 [9] = target: T1, Aβ1–42; conditions: previous paper; cited from earlier work

T1 sequence (P05067 672-713): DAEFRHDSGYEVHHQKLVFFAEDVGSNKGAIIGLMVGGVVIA
Sequence of Aβ1–42 fibrils (P05067 672-713): as above

With CCCCC/C=C\C/C=C\C/C=C\C/C=C\CCCC(=O)O [ARA, arachidonic acid] the “AUC of absorbances in the range of 1615–1645 cm^–1 (parallel β-sheet)” value (from here on “AUC of absorbances”) (Aβ1–42 [1]) was “decrease”, the “Inhibition of Aβ1–42 oligomerization (PICUP)” value (“Inhibition … (PICUP)” for short) (Aβ1–42 [2]) was “did not inhibit oligomerization” and the “Optimal (nontoxic) concentration determined by MTT assay” value (“Optimal (nontoxic) concentration” below) (THP-1 cells) was 0.1 µM. The “RFU of ThT during incubation with preformed Aβ1–42 fibrils” value (from here on “RFU of ThT during incubation”) (Aβ1–42 fibrils) was “remained unchanged”, the “TNF mRNA induced by Aβ1–42” value (TNF mRNA in THP-1 cells) was “not suppressed” and the “Inhibition of Aβ1–42 aggregation observed by TEM” value (shortened to “Inhibition … by TEM”) (Aβ1–42 [3]) was “inhibited Aβ1–42 aggregation”. For the same compound, the IC50 (Aβ1–42 [4]) was 37.4 µM, the “RFU at start of ThT assay” value (Aβ1–42 [4]; 100 μM ARA, 50 μM Aβ1–42) was “approximately 25 RFU” and the “Time course of RFU (curve shape) at lower concentrations” value (shortened to “Time course … at lower concentrations”) (Aβ1–42 [4]) was “did not improve”. The “IL 1B mRNA induced by Aβ1–42” value [5] was “not suppressed”.

With CC1=C[C@H](O)CC(C)(C)[C@H]1/C=C/C(C)=C/C=C/C(C)=C/C=C/C=C(C)/C=C/C=C(C)/C=C/C1=C(C)C[C@@H](O)CC1(C)C [LTN, lutein] the “AUC of absorbances” value (Aβ1–42 [1]) was “particular decrease”, the “Inhibition … (PICUP)” value (Aβ1–42 [2]) was “did not inhibit oligomerization” and the “Protein concentration of TNF in the supernatant” value [6] was “no difference was observed”. For the same compound, the “Protein concentration of IL 1B in the supernatant” value [7] was “suppressed”, the “Optimal (nontoxic) concentration” value (THP-1 cells) was 0.1 µM and the “RFU of ThT during incubation” value (Aβ1–42 fibrils) was “remained unchanged”. For the same compound, the “TNF mRNA induced by Aβ1–42” value (TNF mRNA in THP-1 cells) was “suppressed”, the “Inhibition … by TEM” value (Aβ1–42 [3]) was “inhibited the Aβ1–42 aggregation the most” and the IC50 (Aβ1–42 [4]) was 74 µM. For the same compound, the “Concentration dependence of activity in ThT assay” value (Aβ1–42 [4]) was “concentration-dependent”, the “Time course … at lower concentrations” value (Aβ1–42 [4]) was “sigmoidal curve” and the “Inhibition of Aβ aggregation” value (Aβ) was “inhibit Aβ aggregation”. For the same compound, the “Intestinal absorption of LTN in the presence of LPC” value (Caco-2 cells) was “increases”, the “Concentration of LTN in the brains” value [8] was “increases” and the “IL 1B mRNA induced by Aβ1–42” value [5] was “suppressed”.

In the case of CCCCCC/C=C\CCCCCCCC(=O)O [POA, palmitoleic acid], the “Inhibition … (PICUP)” value (Aβ1–42 [2]) is reported as “inhibited oligomerization”, the “Optimal (nontoxic) concentration” value (THP-1 cells) is reported as 10 µM and the “RFU of ThT during incubation” value (Aβ1–42 fibrils) is reported as “decreased”. The “TNF mRNA induced by Aβ1–42” value (TNF mRNA in THP-1 cells) was “not suppressed”, the “Inhibition … by TEM” value (Aβ1–42 [3]) was “inhibited Aβ1–42 aggregation” and the “Morphology of Aβ fibrils by TEM” value (Aβ1–42 [3]) was “amorphous”. For the same compound, the “Concentration dependence of activity in ThT assay” value (Aβ1–42 [4]) was “no concentration dependence” and the “IL 1B mRNA induced by Aβ1–42” value [5] was “not suppressed”.

In the case of CC1=C(/C=C/C(C)=C/C=C/C(C)=C/C=C/C=C(C)/C=C/C=C(C)/C=C/C2=C(C)C[C@@H](O)CC2(C)C)C(C)(C)C[C@H](O)C1 [ZX, zeaxanthin], the “AUC of absorbances” value (Aβ1–42 [1]) is reported as “decrease”, the “Inhibition … (PICUP)” value (Aβ1–42 [2]) is reported as “inhibited oligomerization” and the “Optimal (nontoxic) concentration” value (THP-1 cells) is reported as 1 µM. For the same compound, the “RFU of ThT during incubation” value (Aβ1–42 fibrils) was “remained unchanged”, the “TNF mRNA induced by Aβ1–42” value (TNF mRNA in THP-1 cells) was “not suppressed” and the “Inhibition … by TEM” value (Aβ1–42 [3]) was “inhibited Aβ1–42 aggregation”. The “Inhibition of Aβ aggregation” value (Aβ) was “inhibit Aβ aggregation” and the “IL 1B mRNA induced by Aβ1–42” value [5] was “not suppressed”.

For L-α-lysophosphatidylcholine [LPC], the “AUC of absorbances” value (Aβ1–42 [1]) is given as “particular decrease”, the “Effect on Aβ1–42 aggregation” value (Aβ1–42 [9]) is given as “facilitates Aβ1–42 aggregation” and the “Optimal (nontoxic) concentration” value (THP-1 cells) is given as 10 µM. For the same compound, the “RFU of ThT during incubation” value (Aβ1–42 fibrils) was “remained unchanged”, the “TNF mRNA induced by Aβ1–42” value (TNF mRNA in THP-1 cells) was “not suppressed” and the “Inhibition … by TEM” value (Aβ1–42 [3]) was “inhibited Aβ1–42 aggregation”. For the same compound, the “Time course … at lower concentrations” value (Aβ1–42 [4]) was “did not improve” and the “IL 1B mRNA induced by Aβ1–42” value [5] was “not suppressed”.
